Compounds with a hit are over-represented: about 12% of the library has one in this group of screens.
Autophagy HCS – alters autophagy in cells. MEF GFP-LC3 puncta imaging; test concentration mostly 10 µM. calls only at 10 µM (by protocol). 190,000 tested, 0.98% active. AID 463193;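 active means percentage of spot-positive cells more than 3 SD above its plate mean, without a fluorescence outlier flag or 80% toxicity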;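 further: spot-positive cell cutoff set from DMSO-treated cells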
bCat nuc transl – alters nuclear translocation of beta-catenin in HeLa cells; 190,000 tested, 0.3% active; nuclear translocation activity, % at 5 µM; immunofluorescence imaging; AID 1665;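 active means nuclear translocation activity above 50% at 5 µM, with a well cell count of 50 or more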;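 further: per-cell ratio of nuclear to cytoplasmic median beta-catenin stain intensity; plate controls were DMSO negative control for no effect and GSK-3 inhibitor IX positive control for full effect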
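Test system: human HeLa cell line; Doses: 5 µM primary, 0.02–20 µM confirmation; Incubation: 24 h compound exposure, 37°C; Detection: beta-catenin immunofluorescence imaging with DAPI; Read-out: beta-catenin nuclear/cytoplasmic ratio, % activation.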
CHOP inh – blocks CHOP induction under ER stress. 220,000 tested, 3.8% active. inhibition, % at 10 µM. AID 2732. CHO-K1 CHOP-promoter luciferase, tunicamycin-induced, 15-18 h;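 active means compounds that reduced the stress-induced luciferase reporter signal by more than about 70% of percent inhibition, limit read from the data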;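 further: 0% = tunicamycin plus vehicle and 100% = wells without tunicamycin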
L major viab – Leishmania major promastigote growth inhibition; 200,000 tested, 9% active; inhibition, % at 10 µM; AID 1063; Leishmania major promastigotes, resazurin fluorescence viability; in the data active means inhibition above about 50%;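 further: promastigotes grown with compound for 44 hours at 28 °C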
MT stabilize HCS – microtubule stabilization, imaging screen; HeLa tubulin immunostaining HCS, 24 h; share of cells brighter than vehicle mean+2SD; % tubulin-high responders, % at 10 µM; 200,000 tested, 0.83% active;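 active means plate Z-score above 3 for both tubulin-high and condensed-nucleus cell shares, with cell loss under 80%, at 10 µM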;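 further: anti alpha tubulin signal scored within the nucleus-defined area of each cell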
Dynein transport – blocks dynein driven cargo transport along microtubules; 3617.4 mouse cells, GR-EGFP nuclear translocation imaging; test concentration mostly 20 µM; stimulated with dexamethasone, 1 µM; hits give low values; z-score, hits read low; 220,000 tested, 0.47% active;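 active means plate z-score of nuclear minus cytoplasmic receptor signal below a set negative limit, without overly bright fluorescence or cell loss, cut at about -3.5 in these data, passing the limit was not always enough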;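 further: z-score of nuclear minus cytoplasmic ring GR-EGFP intensity difference per well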
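Also added – dexamethasone, 1.0 µM final · Buffer or medium – tet-free, stripped-serum medium · Schedule – induction 48 h, compound 1 h, agonist 30 min · Detection – formaldehyde fixation, Hoechst nuclear stain, 10x automated fluorescence imaging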
* hit, by the source's call.

Screening O=[N+]([O-])c1ccccc1N/N=C/c1cccc(O)c1O returned bCat nuc transl 1.8, CHOP inh 71.0* and Dynein transport -0.905.
`NS(=O)(=O)c1cccc(NC(=O)Nc2ccccc2)c1` gave bCat nuc transl -1.0, CHOP inh -15.0 and Dynein transport 0.354.
For O=C1c2ccccc2NC(c2ccc(Cl)cc2Cl)N1O (centres undefined) the results were Autophagy HCS inactive, bCat nuc transl 0.5, CHOP inh 26.7, L major viab 70.0*, MT stabilize HCS 4.4 and Dynein transport -0.635.
CCOC(=O)c1c(C)n(-c2ccc(C)cc2)c2ccc(OCC(O)CNCCCO)cc12 (centres undefined) was read as Autophagy HCS inactive, bCat nuc transl 5.3, CHOP inh -7.1, L major viab 79.6*, MT stabilize HCS 3.3 and Dynein transport 3.51.
For Cn1c(CN2CCN(C(=O)c3ccc(F)cc3)CC2)nc2cc([N+](=O)[O-])ccc21 the results were Autophagy HCS inactive, bCat nuc transl -1.4, CHOP inh 10.1, L major viab 63.8*, MT stabilize HCS 3.3 and Dynein transport -0.625.
S=C(Nc1ccc(Cl)cc1)NC1CC2CCCC(C1)N2C1CC1 (centres undefined) was read as Autophagy HCS inactive, bCat nuc transl 1.7, CHOP inh 32.0, L major viab 38.5, MT stabilize HCS 4.0 and Dynein transport 0.638.
Screening COc1ccc(C2c3c(-c4ccccc4)n[nH]c3C(=O)N2c2ccc(C(=O)O)cc2)cc1 (centres undefined) returned bCat nuc transl 0.9, CHOP inh -6.3 and Dynein transport 0.287.
`O=C(CNC(=O)c1ccc(F)cc1)N/N=C/c1ccc(O)c([N+](=O)[O-])c1` gave Autophagy HCS inactive, bCat nuc transl 4.2, CHOP inh 18.4, L major viab 56.1*, MT stabilize HCS 7.0 and Dynein transport -0.554.
For Cc1ccc(C)c(/C=N/Nc2nc3ccccc3c(=O)n2O)c1 the results were bCat nuc transl 0.4, CHOP inh -42.6 and Dynein transport -0.0549.
Cc1nn(Cc2ccc(Cl)cc2)c(C)c1NC(=O)Cn1nc([N+](=O)[O-])c(Cl)c1C was read as Autophagy HCS inactive, bCat nuc transl 4.2, CHOP inh -20.9, L major viab -5.4, MT stabilize HCS 4.1 and Dynein transport -0.111.
Cc1cc(C)nc(N/N=C/c2ccccc2OCc2ccc([N+](=O)[O-])cc2)n1 was read as Autophagy HCS inactive, bCat nuc transl 1.3, CHOP inh -4.1, L major viab 7.4, MT stabilize HCS 1.8 and Dynein transport 0.077.
Screening Cc1ccc2cc(CN(Cc3ccco3)C(=O)c3cccs3)c(=O)[nH]c2c1 returned Autophagy HCS inactive, L major viab 3.8, MT stabilize HCS 34.5* and Dynein transport 0.647.
Screening O=C(C(c1ccccc1)c1ccccc1)N1CCN(CCN2C(=O)c3cccc4cccc(c34)C2=O)CC1 returned Autophagy HCS inactive, bCat nuc transl -2.8, CHOP inh 45.3, L major viab -5.3, MT stabilize HCS 2.9 and Dynein transport -0.482.
Screening COc1ccc(-n2nc(C(=O)Nc3ccc(OC)c(OC)c3)c3c4ccccc4n(C)c3c2=O)cc1 returned Autophagy HCS inactive, bCat nuc transl 9.4, CHOP inh 71.5*, L major viab 1.4, MT stabilize HCS 2.3 and Dynein transport -0.849.
Screening O=C(C1CCN(C2CCN(Cc3ccc4c(c3)CCO4)CC2)CC1)N1CCCC1 returned Autophagy HCS inactive, bCat nuc transl -0.2, CHOP inh 33.5, L major viab -8.8, MT stabilize HCS 1.4 and Dynein transport -0.171.
`Cc1c(NC(=O)Cn2cnc3c(=O)n(C)c(=O)n(C)c32)cccc1-c1nc2ccccc2o1` gave Autophagy HCS inactive, L major viab -4.5, MT stabilize HCS 5.9 and Dynein transport -1.11.
For O=[N+]([O-])c1ccc(N/N=C\c2ccccc2OCc2ccccc2)cc1 the results were Autophagy HCS active, bCat nuc transl -4.0, CHOP inh 75.8*, L major viab 53.4*, MT stabilize HCS 4.6 and Dynein transport -0.0389.
For CCn1c2ccccc2c2cc(/C=N/n3cnnc3)ccc21 the results were Autophagy HCS active, bCat nuc transl 1.5, CHOP inh 19.2, L major viab 22.6, MT stabilize HCS 10.8 and Dynein transport -0.13.
`O=C(NCc1cccs1)c1ccc(Cl)c(S(=O)(=O)N2CCCC2)c1` gave Autophagy HCS inactive, bCat nuc transl 1.0, CHOP inh 20.8, L major viab 5.7, MT stabilize HCS 1.8 and Dynein transport -0.446.
Fc1ccccc1N1CCN(c2nc(-c3cccs3)nc3ccccc23)CC1 was read as Autophagy HCS inactive, bCat nuc transl 0.2, CHOP inh -3.7, L major viab 26.2, MT stabilize HCS 2.8 and Dynein transport 0.186.
Screening COc1ccc(-c2ccc3c(N)c(C(=O)c4ccc(OC)c(OC)c4)sc3n2)cc1 returned Autophagy HCS active, CHOP inh 19.2, L major viab -1.8, MT stabilize HCS 2.6 and Dynein transport 0.109.
Screening O=C(N/N=C/c1ccc([N+](=O)[O-])o1)c1ccncc1 returned bCat nuc transl 5.6, CHOP inh -1.2 and Dynein transport 0.424.
`COCCNC(=O)CSc1nc2ccccc2c(=O)n1CCC(=O)N1CCN(c2ccccc2)CC1` gave Autophagy HCS inactive, bCat nuc transl -0.1, CHOP inh 4.1, L major viab 15.5, MT stabilize HCS 4.3 and Dynein transport 0.375.
COC(=O)C1=C(C)Nc2sc(C(N)=O)c(N)c2C1c1ccncc1 (centres undefined) was read as Autophagy HCS inactive, CHOP inh 6.0, L major viab -2.1, MT stabilize HCS 4.3 and Dynein transport 0.0712.
O=C(CSc1nnc(-c2cccs2)o1)Nc1cccc(S(=O)(=O)N2CCCCC2)c1 was read as Autophagy HCS inactive, bCat nuc transl -0.3, CHOP inh 0.2, L major viab 50.9*, MT stabilize HCS 2.2 and Dynein transport 0.435.
Cc1sc(NC(=O)Cc2ccc3c(c2)OCO3)nc1-c1ccc2c(c1)CCN2C(=O)c1cccc(F)c1 was read as Autophagy HCS inactive, bCat nuc transl 0.1, CHOP inh 63.0, L major viab 91.2*, MT stabilize HCS 1.8 and Dynein transport -0.659.
O=C(COC(=O)c1ccccc1C(=O)c1ccc(Cl)c([N+](=O)[O-])c1)NC1CC1 was read as Autophagy HCS inactive, bCat nuc transl -0.7, CHOP inh 106.0*, L major viab 8.7, MT stabilize HCS 3.8 and Dynein transport -1.85.
`O=C1CC(N2CCC(c3nc4ccccc4o3)CC2)C(=O)N1c1ccc(Cl)cc1` (centres undefined) gave Autophagy HCS inactive, L major viab -5.1, MT stabilize HCS 2.5 and Dynein transport -0.163.
